# From PubChem BioAssay
# GPR7 antagonist = GPR7 receptor antagonists, primary screen, cell-based, fluorescence, single concentration. GPR7-expressing cells, fluorescence antagonist assay. inhibition, % at 4.4 µM. Neuropeptides B/W receptor type 1 (Homo sapiens), P48145. 1.1% of 290,000 active. AID 1861, 2009; in the data active = inhibition above about 16%, passing the limit was not always enough;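 note: cells stimulated with the agonist NPW; 0% = agonist with vehicle and 100% = vehicle without agonist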
# Target sequence (P48145 whole entry, looked up): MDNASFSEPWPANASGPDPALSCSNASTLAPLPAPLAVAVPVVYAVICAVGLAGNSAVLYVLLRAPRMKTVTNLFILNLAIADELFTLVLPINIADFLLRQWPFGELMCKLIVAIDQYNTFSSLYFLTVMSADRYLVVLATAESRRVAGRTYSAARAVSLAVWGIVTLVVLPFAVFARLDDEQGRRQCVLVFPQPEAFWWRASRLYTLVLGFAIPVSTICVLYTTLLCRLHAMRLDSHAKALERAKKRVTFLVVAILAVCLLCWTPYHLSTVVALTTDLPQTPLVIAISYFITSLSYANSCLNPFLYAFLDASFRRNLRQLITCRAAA
# TRPML3 agonist = human TRPML3 channel agonists, primary screen, cell-based, HEK293 TRPML3-YFP, Fluo-8 calcium fluorescence, 3 µM. activation, % at 3 µM. 0.29% of 220,000 active. Mucolipin-3 (Homo sapiens), Q8TDD5. 100% = the carbachol control signal;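 active = activation above its plate's cutoff, the mean activation of the plate's test wells plus 3 SD, cut at about 12% in these data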;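 note: 0% = DMSO only wells and 100% = carbachol wells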
#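 Test system: HEK293 cells stably carrying human TRPML3-YFP; Doses: single dose, 3 µM final nominal compound, 0.3% DMSO final; Schedule: dye loading 1 h 37 °C then 30 min ambient, 125 s read; Technique: Fluo-8 calcium fluorescence; Benchmarks: high control carbachol 87 µM, low control DMSO.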
# OX1R antag-1 = OX1R (HCRTR1) antagonists, primary screen, fluorescence, CHO/OX1R cells, Fluo-8 calcium, orexin A. Fluo-8 calcium fluorescence. inhibition, % at 5 µM. 0.43% of 330,000 active. AID 434989, 2010;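 active = inhibition above its plate's threshold, mean inhibition of all tested compounds on the plate plus 3 SD, cut at about 37% in these data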;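 note: 0% = orexin A challenge wells and 100% = SB-334867-A antagonist wells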
# zfTRPN1 agonist = zebrafish TRPN1 channel agonists, primary screen, cell-based, HEK293, calcium fluorescence; transient receptor potential cation channel N1 (TRPN1/NompC), Danio rerio; HEK293 zebrafish TRPN1-YFP, Fluo-8 calcium fluorescence; 100% = response to 87 µM carbachol; activation, % at 3 µM; 0.18% of 220,000 active;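 active = activation above its plate's cutoff, the mean activation of test wells on that plate plus 3 SD, cut at about 19% in these data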;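 note: 0% = DMSO alone and 100% = 87 µM carbachol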
#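 Material – zebrafish TRPN1-YFP in HEK293 cells · Doses – 3 µM single point · Schedule – dye 1 h 37 °C plus 30 min RT · Signal – Fluo-8 calcium fluorescence, excitation 470-495 nm, emission 515-575 nm · Read-out – % activation versus carbachol response · Control set – carbachol high, DMSO low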
# CHO parental Ca = ATP-evoked calcium signal inhibitors, parental CHO, primary screen, counter-screen for OX1R antagonist project, cell-based, fluorescence, Fluo-8 calcium dye; parental CHO-K1, ATP-induced calcium, Fluo-8 fluorescence; inhibition, % at 5.6 µM; 0.63% of 330,000 active;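 active = inhibition above that plate's mean sample inhibition plus 3 SD, cut at about 26% in these data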;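 note: 0% = ATP-challenged DMSO wells and 100% = DMSO wells without ATP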
#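 Measured by: calcium-sensitive Fluo-8 fluorescence / Test system: CHO parental line / Controls: ATP-challenged DMSO wells low, unchallenged DMSO wells high / Measure: % inhibition / Compound: single nominal dose of 5.6 µM per compound / Replicates: single well per compound, no replicates / Reagent: ATP as calcium-mobilizing challenge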
# OX1R antag-2 = antagonists of human orexin 1 receptor (OX1R); Orexin/Hypocretin receptor type 1 (Homo sapiens), O43613; OX1R-expressing cells, FRET antagonist read-out; inhibition, % at 6.6 µM; 1.8% of 330,000 active; AID 485270, 2010; in the data active = inhibition mostly above about 38%, no sharp cut-off; inactive = mostly below about 40%;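 note: 0% = agonist challenge alone and 100% = reference antagonist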
# OX1R HTRF conf = OX1R (HCRTR1) antagonists, confirmation, cell-based, HTRF; 49% of 1,800 active; inhibition, % at 6.6 µM; OX1R-expressing cells, HTRF antagonist assay; AID 492964, 2010; shares compounds with OX1R antag-2; in the data active = inhibition above about 55%;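 note: CHO cells expressing OX1R stimulated with orexin A at about EC80; 0% = agonist challenge alone and 100% = reference antagonist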
# CHO-K1 HTRF = signal inhibition in parental CHO-K1 cells, counter-screen for OX1R antagonist project, cell-based, HTRF. shares compounds with OX1R antag-2. HTRF counterscreen. inhibition, % at 6.6 µM. 48% of 1,800 active; in the data active = inhibition above about 17%;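 note: 0% = agonist challenge with vehicle and 100% = vehicle alone without agonist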
# The depositor's hits bear a star; / = no result shown. Sampled rows, rich in hits. Any-hit rate of the full collection: about 3.2%.
SMILES,GPR7 antagonist,TRPML3 agonist,OX1R antag-1,zfTRPN1 agonist,CHO parental Ca,OX1R antag-2,OX1R HTRF conf,CHO-K1 HTRF
CCc1nnc(N/N=C/c2cccs2)n1N,-7,0,12,0,-6,84*,20,14
Cc1n[nH]c(C)c1N1C(=O)c2cccc3c(Br)ccc(c23)C1=O,-6,-2,-4,-1,2,80*,42,40*
Cc1cc(O)ccc1NC(=O)CCN1C(=O)c2ccc([N+](=O)[O-])cc2C1=O,-3,1,6,0,6,151*,69*,74*
Cc1ccc(CNC(=O)CCC2CCCN(Cc3cccc4ncccc34)C2)o1 (stereo unspecified),-3,1,-48,1,-27,31,/,/
CC1CN(C(=O)c2cc(S(=O)(=O)N(C)c3ccc(F)cc3)ccc2Cl)CC(C)O1 (stereo unspecified),6,/,-10,/,0,31,/,/
O=C(NCC1CCN(C(=O)c2ccc([N+](=O)[O-])cc2)CC1)c1ccc([N+](=O)[O-])cc1,10,/,-24,/,-4,86*,42,36*
COc1ccc(Cc2nnc(Cl)c3ccccc23)cc1OC,-14,/,-23,/,-6,19,/,/
COc1ccc(NC2CCCN(C(=O)c3ccc(C(C)=O)cc3)C2)cc1 (stereo unspecified),-12,/,/,/,/,/,/,/
Cn1nc(C(F)(F)F)c(-c2ccc(F)cc2)c1NC(=O)c1cccnc1,-18,1,-14,1,-12,15,/,/
COc1ccc(N2CCN(C(=O)CCS(=O)(=O)c3cccc4nsnc34)CC2)cc1,-2,1,-16,3,-12,90*,37,48*
Cc1nn(CC(=O)N(C)C)c(C)c1S(=O)(=O)N1CCOCC1,/,/,-7,/,-5,3,/,/
CCCCN1C(=O)/C(=C/C=C2\SCCN2C)SC1=S,1,6,/,10,/,/,/,/
CC(C)N(C(=O)Nc1ccc2nsnc2c1)C(C)C,-18,0,-15,1,-15,143*,31,31*
Nc1c([N+](=O)[O-])cc(-c2cnc[nH]2)cc1[N+](=O)[O-],-18,1,3,0,7,102*,61*,102*
CCOC(=O)c1cc(C(=O)Nc2ccccc2F)nn1C,-18,0,-10,0,-8,12,/,/
O=S(=O)(NCc1ccccn1)c1cccc2nsnc12,-13,1,-4,0,-10,85*,31,43*
Cc1cc(C=C2C(=O)c3ccccc3C2=O)c(C)n1C,-3,0,10,1,-8,92*,38,14
c1csc(-c2nnc(-c3ccc(N4CCOCC4)cc3)o2)c1,-3,1,14,0,-10,77*,83*,12
N#C/C(=C/c1ccc(Br)o1)C(N)=O,-5,0,-11,1,-12,79*,44,12
COc1ccc(NC(=S)N=Nc2c(O)[nH]c3ccccc23)cc1,-16,-1,3,-1,-12,34,/,/
CCn1c(C)nc2cc(-c3nc4n(n3)Cc3ccccc3-4)ccc21,3,1,-12,4,8,88*,81*,9
OC(COc1ccc(CN2CCCCO2)cc1)CN1CCCCC1 (stereo unspecified),3,1,-14,1,-7,8,/,/
O=C(Nc1ccccc1C(=O)NCCCN1CCOCC1)c1ccc(Cl)cc1,1,/,-16,/,-15,19,/,/
